This is an account of results in ChEMBL document CHEMBL4673340 (J Med Chem, 2020).

Each structure is given as a SMILES string. Calls of active or inactive are those of the source. The calls are words filed in the database; no cut-off is given here. Where only a bound is given, the exact number is not on record here.

Data set [1] in a line: AUC (0 to infinity) in ICR mouse at 10 mg/kg, po by LC-MS/MS analysis. Format: ADME, organism-based. Also noted: time infinity, route oral, dose 10 mg/kg. The settings on record: in vivo. Put shortly:
(§1)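 Male/female unspecified ICR mice, n=3 per route. Intravenous 1 mg/kg in 5% DMA in water; oral 10 mg/kg in 0.5% MC. Plasma is processed by protein precipitation and analysed by LC–MS/MS using an acetonitrile/0.1% formic acid gradient. Values are means of the three animals.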

In data set [2] the test system is SK-BR-3. Briefly: Antiproliferation activity against human SK-BR-3 cells incubated for 7 days by CellTiter-Glo luminescent cell viability assay. The data set is classed as functional, cell-based. The settings on record: SK-BR-3, 168 h. The gist of the method: (§2)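 Seeding density is set per line for log growth over 7 days. Cells attach 16 h, then are treated in duplicate with a 10-point dilution series for 7 days. CellTiter-Glo luminescence (ATP) is read, and viability is expressed relative to mock-treated control. EC50 is the mean of three independent experiments run in triplicate.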
(In general: Cellular ATP, detected with luciferase, serves as a proxy for viable cell number.)

For data set [3], the target named is Cytochrome P450 1A2 (Homo sapiens, UniProt P05177). In words: Inhibition of CYP1A2 (unknown origin). Format: ADME.
Sequence of Cytochrome P450 1A2 (P05177 whole entry): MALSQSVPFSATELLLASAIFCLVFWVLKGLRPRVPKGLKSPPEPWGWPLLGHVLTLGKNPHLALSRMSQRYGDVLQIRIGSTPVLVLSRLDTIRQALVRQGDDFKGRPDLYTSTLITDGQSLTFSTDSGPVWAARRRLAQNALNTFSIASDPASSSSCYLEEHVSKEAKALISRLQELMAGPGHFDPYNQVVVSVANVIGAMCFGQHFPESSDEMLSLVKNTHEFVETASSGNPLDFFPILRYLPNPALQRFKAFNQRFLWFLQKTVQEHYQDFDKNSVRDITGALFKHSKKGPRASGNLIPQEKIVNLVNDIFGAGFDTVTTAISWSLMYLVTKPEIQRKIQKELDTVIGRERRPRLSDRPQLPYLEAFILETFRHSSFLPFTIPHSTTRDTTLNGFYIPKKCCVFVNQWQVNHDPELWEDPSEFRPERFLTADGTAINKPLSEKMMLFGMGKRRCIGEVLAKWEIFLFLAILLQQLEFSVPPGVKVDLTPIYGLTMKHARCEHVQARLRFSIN
A short description of data set [4]: Toxicity in BALB/c nude mouse xenografted with human MDA-MB-436 cells assessed as induction of body weight loss at 1.6 to […], po BID for 28 days followed by treatment was interruption and monitored for additional 2 months. Format: organism-based. The settings on record: in vivo, dose 1.6-3.1 mg/kg, time 28 day. A general note: Xenograft models place foreign cells or tissue in a host animal.

Data set [5] is described as follows: Toxicity in BALB/c nude mouse xenografted with human NCI-H209 cells assessed as drug tolerability at […], po BID for 28 days and co-treated with 50 mg/kg, po QD TMZ for 5 consecutive days at start of study and again 14 days later relative to TMZ alone. The data set is classed as organism-based. The settings on record: in vivo, dose 0.75 mg/kg, time 28 day.
The nature of data set [6]: Half life in Sprague-Dawley rat at 2 mg/kg, iv by LC-MS/MS analysis. Format: ADME, organism-based. The settings on record: in vivo. The gist of the method:
(§3)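 Sprague-Dawley rats (n=3) get 2 mg/kg iv formulated in 38% DMA in water. Plasma is protein-precipitated and quantified by LC–MS/MS (C18, acetonitrile/0.1% formic acid gradient). Parameters are means of the three rats.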

Data set [7] relates to NCI-H209. Briefly: Antitumor activity against human NCI-H209 cells xenografted in BALB/c nude mouse assessed as inhibition of tumor growth at […], po BID for 28 days. The settings on record: time 28.0 day.
Data set [8] is described as follows: AUC (0 to infinity) in ICR mouse at 1 mg/kg, iv by LC-MS/MS analysis. Format: ADME, organism-based. On the set-up: route intravenous, time infinity, dose 1 mg/kg. The settings on record: in vivo. Put shortly:
as §1

Data set [9] in a line: Clearance in Sprague-Dawley rat at 2 mg/kg, iv by LC-MS/MS analysis. The settings on record: in vivo. The data set is classed as ADME, organism-based. Put shortly:
as §3

Data set [10] deals with MDA-MB-436. Briefly: Antiproliferation activity against human MDA-MB-436 cells expressing BRCA1 mutant incubated for 7 days by CellTiter-Glo luminescent cell viability assay. Format: functional, cell-based. The settings on record: MDA-MB-436, 168 h. Put shortly: as §2
Data set [11] is described as follows: Cmax in ICR mouse at 10 mg/kg, po by LC-MS/MS analysis. The data set is classed as ADME, organism-based. The settings on record: in vivo. On the set-up: route oral, dose 10 mg/kg. Put shortly: as §1
The nature of data set [12]: Tmax in ICR mouse at 10 mg/kg, po by LC-MS/MS analysis. Format: ADME, organism-based. The settings on record: in vivo. Put shortly:
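Three ICR mice per arm. iv dose 1 mg/kg in 5% DMA in water; oral dose 10 mg/kg in 0.5% MC. Plasma was processed by protein precipitation, diluted with water and quantified by LC-MS/MS (C18 column, acetonitrile/0.1% formic acid gradient). Values are means of three animals.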

Data set [13] is described as follows: Clearance in dog liver microsomes. The data set is classed as ADME, Canis lupus familiaris, Microsome. The settings on record: read-out: CLH. On the technique in general: Liver microsomes are a subcellular fraction often used to study metabolism.

The term AUC denotes the area under the concentration-time curve, a measure of exposure. One may read the EC50 as the concentration at which the effect is half-maximal. Higher therefore signals lower potency in that assay. Broadly, the IC50 is the point on the concentration scale where inhibition reaches its midpoint. One may read the half-life as how long it takes for the measured level to halve. Higher therefore signals slow decline. What is called clearance is the rate of elimination divided by the concentration. Lower therefore signals a low capacity for elimination. A word on the Cmax: it is the maximum level reached in the sampled fluid or tissue. Usually Tmax stands for the time at which the peak concentration occurs. Take `C[C@]12CCCN1CC1=NNC(=O)c3cc(F)cc4[nH]c2c1c34` [PAMIPARIB]: the AUC in [1] was determined as 5521 ng·h/mL; in data set [8], 1757 ng·h/mL. For the same compound, the figures for the EC50 in [2] and in [10] were above 10 µM and 0.0106 µM, respectively. Moreover, the IC50 in data set [3] is above 10 µM. Besides, the Activity entry in data set [4] and in data set [5] was “Non-Toxic” throughout. In [6], this compound had a half-life of 5.3 h. Also, the TGI result in [7] is “inactive”. The clearance in [9] stood at 22.7 mL/min/kg. The compound also displayed a Cmax in data set [11] of 2710 ng/mL. For the same compound, the Tmax in data set [12] worked out at 0.583 h. Moreover, the microsomal CLint in [13] came to 9.5 µL/min/mg.
